Measurements published in ChEMBL document CHEMBL1122774, “Tri- and tetrapeptide analogues of kinins as potential renal vasodilators” (J Med Chem, 1984).
Square brackets hold non-standard residues; d marks the D form. Peptide text beside a SMILES is read from it. * marks the point of attachment. ξ: configuration not given here. ξαMeF = CC(N)(Cc1ccccc1)C(=O)O; Bz = O=C(c1ccccc1)*

Each compound was assayed on Canis familiaris (assay: Renal vasodilator activity in anesthetized dogs and percent change in renal blood flow (RBF) was determined at 3 ug/kg min).
Format: functional, Canis lupus familiaris, Kidney
Outline: (§1)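 Primary screen in anesthetized dogs (7-17 kg). Drug infused separately at 3, 30 and 300 µg/(kg min), each infusion lasting 5 min, at about 15-min intervals. Read-outs are renal blood flow, mean arterial blood pressure, heart rate, and RVR (MABP / mean RBF), as percent change. Significance thresholds are defined per number of dogs; n = 1-3 dogs.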

| Compound | Change [%] |
| --- | --- |
| CC(Cc1ccccc1)(NC(=O)[C@@H]1CCCN1)C(=O)N1CCC[C@H]1C(=O)O (stereo not given in full) (H-Pro-[ξαMeF]-Pro-OH) | 0 |
| CC(Cc1ccccc1)(NC(=O)[C@@H]1CCCN1)C(=O)N[C@@H](CCCN=C(N)N)C(=O)O (stereo not given in full) (H-Pro-[ξαMeF]-Arg-OH) | 1.3 |
| N=C(N)NCCC[C@H](NC(=O)[C@H](Cc1ccccc1)NC(=O)[C@@H]1CCCN1C(=O)CCCc1ccccc1)C(=O)O | 5.3 |
| N=C(N)NCCC[C@H](NC(=O)[C@H](Cc1ccccc1)NC(=O)[C@@H]1CCCN1C(=O)c1ccccc1)C(=O)O (Bz-Pro-Phe-Arg-OH) | 3 |
| N=C(N)NCCC[C@H](NC(=O)[C@@H](Cc1ccccc1)NC(=O)[C@@H]1CCCN1C(=O)CCCc1ccccc1)C(=O)O | 3 |

These compounds were tested on Canis familiaris (assay: Renal vasodilator activity in anesthetized dogs and percent change in heart rate (HR) was determined at 300 ug/kg min).
Format: functional, Canis lupus familiaris
Outline: as §1

| Compound | Change [%] |
| --- | --- |
| CC(Cc1ccccc1)(NC(=O)[C@@H]1CCCN1)C(=O)N1CCC[C@H]1C(=O)O (stereo not given in full) (H-Pro-[ξαMeF]-Pro-OH) | 0 |
| CC(Cc1ccccc1)(NC(=O)[C@@H]1CCCN1)C(=O)N[C@@H](CCCN=C(N)N)C(=O)O (stereo not given in full) (H-Pro-[ξαMeF]-Arg-OH) | 0 |
| N=C(N)NCCC[C@H](NC(=O)[C@H](Cc1ccccc1)NC(=O)[C@@H]1CCCN1C(=O)CCCc1ccccc1)C(=O)O | -1.7 |
| N=C(N)NCCC[C@H](NC(=O)[C@H](Cc1ccccc1)NC(=O)[C@@H]1CCCN1C(=O)c1ccccc1)C(=O)O (Bz-Pro-Phe-Arg-OH) | 0 |
| N=C(N)NCCC[C@H](NC(=O)[C@@H](Cc1ccccc1)NC(=O)[C@@H]1CCCN1C(=O)CCCc1ccccc1)C(=O)O | -2 |

These compounds were tested on Canis familiaris (assay: Renal vasodilator activity in anesthetized dogs and percent change in renal vascular resistance (RVR) was determined at 30 ug/kg min).
Format: functional, Canis lupus familiaris
Outline: as §1

| Compound | Change [%] |
| --- | --- |
| CC(Cc1ccccc1)(NC(=O)[C@@H]1CCCN1)C(=O)N1CCC[C@H]1C(=O)O (stereo not given in full) (H-Pro-[ξαMeF]-Pro-OH) | 0 |
| CC(Cc1ccccc1)(NC(=O)[C@@H]1CCCN1)C(=O)N[C@@H](CCCN=C(N)N)C(=O)O (stereo not given in full) (H-Pro-[ξαMeF]-Arg-OH) | -7.3 |
| N=C(N)NCCC[C@H](NC(=O)[C@H](Cc1ccccc1)NC(=O)[C@@H]1CCCN1C(=O)CCCc1ccccc1)C(=O)O | -3.7 |
| N=C(N)NCCC[C@H](NC(=O)[C@H](Cc1ccccc1)NC(=O)[C@@H]1CCCN1C(=O)c1ccccc1)C(=O)O (Bz-Pro-Phe-Arg-OH) | 0 |
| N=C(N)NCCC[C@H](NC(=O)[C@@H](Cc1ccccc1)NC(=O)[C@@H]1CCCN1C(=O)CCCc1ccccc1)C(=O)O | -1 |

Each compound was assayed on Canis familiaris (assay: Renal vasodilator activity in anesthetized dogs and percent change in heart rate (HR) was determined at 30 ug/kg min).
Format: functional, Canis lupus familiaris
Outline: as §1

| Compound | Change [%] |
| --- | --- |
| CC(Cc1ccccc1)(NC(=O)[C@@H]1CCCN1)C(=O)N1CCC[C@H]1C(=O)O (stereo not given in full) (H-Pro-[ξαMeF]-Pro-OH) | 0 |
| CC(Cc1ccccc1)(NC(=O)[C@@H]1CCCN1)C(=O)N[C@@H](CCCN=C(N)N)C(=O)O (stereo not given in full) (H-Pro-[ξαMeF]-Arg-OH) | 0 |
| N=C(N)NCCC[C@H](NC(=O)[C@H](Cc1ccccc1)NC(=O)[C@@H]1CCCN1C(=O)CCCc1ccccc1)C(=O)O | 1.7 |
| N=C(N)NCCC[C@H](NC(=O)[C@H](Cc1ccccc1)NC(=O)[C@@H]1CCCN1C(=O)c1ccccc1)C(=O)O (Bz-Pro-Phe-Arg-OH) | 0 |
| N=C(N)NCCC[C@H](NC(=O)[C@@H](Cc1ccccc1)NC(=O)[C@@H]1CCCN1C(=O)CCCc1ccccc1)C(=O)O | 0 |

The compounds below were run on Canis familiaris (assay: Renal vasodilator activity in anesthetized dogs and percent change in mean arterial blood pressure (MABP) was determined at 30 ug/kg min).
Format: functional, Canis lupus familiaris
Outline: as §1

| Compound | Change [%] |
| --- | --- |
| CC(Cc1ccccc1)(NC(=O)[C@@H]1CCCN1)C(=O)N1CCC[C@H]1C(=O)O (stereo not given in full) (H-Pro-[ξαMeF]-Pro-OH) | 0 |
| CC(Cc1ccccc1)(NC(=O)[C@@H]1CCCN1)C(=O)N[C@@H](CCCN=C(N)N)C(=O)O (stereo not given in full) (H-Pro-[ξαMeF]-Arg-OH) | -0.3 |
| N=C(N)NCCC[C@H](NC(=O)[C@H](Cc1ccccc1)NC(=O)[C@@H]1CCCN1C(=O)CCCc1ccccc1)C(=O)O | 0.3 |
| N=C(N)NCCC[C@H](NC(=O)[C@H](Cc1ccccc1)NC(=O)[C@@H]1CCCN1C(=O)c1ccccc1)C(=O)O (Bz-Pro-Phe-Arg-OH) | 1 |
| N=C(N)NCCC[C@H](NC(=O)[C@@H](Cc1ccccc1)NC(=O)[C@@H]1CCCN1C(=O)CCCc1ccccc1)C(=O)O | 1 |

Each compound was assayed on Canis familiaris (assay: Renal vasodilator activity in anesthetized dogs and percent change in mean arterial blood pressure (MABP) was determined at 3 ug/kg min).
Format: functional, Canis lupus familiaris
Outline: as §1

| Compound | Change [%] |
| --- | --- |
| CC(Cc1ccccc1)(NC(=O)[C@@H]1CCCN1)C(=O)N1CCC[C@H]1C(=O)O (stereo not given in full) (H-Pro-[ξαMeF]-Pro-OH) | 1 |
| CC(Cc1ccccc1)(NC(=O)[C@@H]1CCCN1)C(=O)N[C@@H](CCCN=C(N)N)C(=O)O (stereo not given in full) (H-Pro-[ξαMeF]-Arg-OH) | 1 |
| N=C(N)NCCC[C@H](NC(=O)[C@H](Cc1ccccc1)NC(=O)[C@@H]1CCCN1C(=O)CCCc1ccccc1)C(=O)O | 1 |
| N=C(N)NCCC[C@H](NC(=O)[C@H](Cc1ccccc1)NC(=O)[C@@H]1CCCN1C(=O)c1ccccc1)C(=O)O (Bz-Pro-Phe-Arg-OH) | 4 |
| N=C(N)NCCC[C@H](NC(=O)[C@@H](Cc1ccccc1)NC(=O)[C@@H]1CCCN1C(=O)CCCc1ccccc1)C(=O)O | 0 |

Each compound was assayed on Canis familiaris (assay: Renal vasodilator activity in anesthetized dogs and percent change in renal blood flow (RBF) was determined at 300 ug/kg min).
Format: functional, Canis lupus familiaris, Kidney
Outline: as §1

| Compound | Change [%] |
| --- | --- |
| CC(Cc1ccccc1)(NC(=O)[C@@H]1CCCN1)C(=O)N1CCC[C@H]1C(=O)O (stereo not given in full) (H-Pro-[ξαMeF]-Pro-OH) | 8 |
| CC(Cc1ccccc1)(NC(=O)[C@@H]1CCCN1)C(=O)N[C@@H](CCCN=C(N)N)C(=O)O (stereo not given in full) (H-Pro-[ξαMeF]-Arg-OH) | 7.3 |
| N=C(N)NCCC[C@H](NC(=O)[C@H](Cc1ccccc1)NC(=O)[C@@H]1CCCN1C(=O)CCCc1ccccc1)C(=O)O | -1.7 |
| N=C(N)NCCC[C@H](NC(=O)[C@H](Cc1ccccc1)NC(=O)[C@@H]1CCCN1C(=O)c1ccccc1)C(=O)O (Bz-Pro-Phe-Arg-OH) | -10 |
| N=C(N)NCCC[C@H](NC(=O)[C@@H](Cc1ccccc1)NC(=O)[C@@H]1CCCN1C(=O)CCCc1ccccc1)C(=O)O | 4 |

Each compound was assayed on Canis familiaris (assay: Renal vasodilator activity in anesthetized dogs and percent change in renal vascular resistance (RVR) was determined at 3 ug/kg min).
Format: functional, Canis lupus familiaris
Outline: as §1

| Compound | Change [%] |
| --- | --- |
| CC(Cc1ccccc1)(NC(=O)[C@@H]1CCCN1)C(=O)N1CCC[C@H]1C(=O)O (stereo not given in full) (H-Pro-[ξαMeF]-Pro-OH) | 1 |
| CC(Cc1ccccc1)(NC(=O)[C@@H]1CCCN1)C(=O)N[C@@H](CCCN=C(N)N)C(=O)O (stereo not given in full) (H-Pro-[ξαMeF]-Arg-OH) | 0.3 |
| N=C(N)NCCC[C@H](NC(=O)[C@H](Cc1ccccc1)NC(=O)[C@@H]1CCCN1C(=O)CCCc1ccccc1)C(=O)O | -5.7 |
| N=C(N)NCCC[C@H](NC(=O)[C@H](Cc1ccccc1)NC(=O)[C@@H]1CCCN1C(=O)c1ccccc1)C(=O)O (Bz-Pro-Phe-Arg-OH) | 2 |
| N=C(N)NCCC[C@H](NC(=O)[C@@H](Cc1ccccc1)NC(=O)[C@@H]1CCCN1C(=O)CCCc1ccccc1)C(=O)O | -3 |

What follows are compounds tested on Canis familiaris (assay: Renal vasodilator activity in anesthetized dogs and percent change in renal vascular resistance (RVR) was determined at 300 ug/kg min).
Format: functional, Canis lupus familiaris
Outline: as §1

| Compound | Change [%] |
| --- | --- |
| CC(Cc1ccccc1)(NC(=O)[C@@H]1CCCN1)C(=O)N1CCC[C@H]1C(=O)O (stereo not given in full) (H-Pro-[ξαMeF]-Pro-OH) | -10 |
| CC(Cc1ccccc1)(NC(=O)[C@@H]1CCCN1)C(=O)N[C@@H](CCCN=C(N)N)C(=O)O (stereo not given in full) (H-Pro-[ξαMeF]-Arg-OH) | -5.3 |
| N=C(N)NCCC[C@H](NC(=O)[C@H](Cc1ccccc1)NC(=O)[C@@H]1CCCN1C(=O)CCCc1ccccc1)C(=O)O | 1 |
| N=C(N)NCCC[C@H](NC(=O)[C@H](Cc1ccccc1)NC(=O)[C@@H]1CCCN1C(=O)c1ccccc1)C(=O)O (Bz-Pro-Phe-Arg-OH) | 11 |
| N=C(N)NCCC[C@H](NC(=O)[C@@H](Cc1ccccc1)NC(=O)[C@@H]1CCCN1C(=O)CCCc1ccccc1)C(=O)O | -4 |

These compounds were tested on Canis familiaris (assay: Renal vasodilator activity in anesthetized dogs and percent change in heart rate (HR) was determined at 3 ug/kg min).
Format: functional, Canis lupus familiaris
Outline: as §1

| Compound | Change [%] |
| --- | --- |
| CC(Cc1ccccc1)(NC(=O)[C@@H]1CCCN1)C(=O)N1CCC[C@H]1C(=O)O (stereo not given in full) (H-Pro-[ξαMeF]-Pro-OH) | 0 |
| CC(Cc1ccccc1)(NC(=O)[C@@H]1CCCN1)C(=O)N[C@@H](CCCN=C(N)N)C(=O)O (stereo not given in full) (H-Pro-[ξαMeF]-Arg-OH) | -0.7 |
| N=C(N)NCCC[C@H](NC(=O)[C@H](Cc1ccccc1)NC(=O)[C@@H]1CCCN1C(=O)CCCc1ccccc1)C(=O)O | 2 |
| N=C(N)NCCC[C@H](NC(=O)[C@H](Cc1ccccc1)NC(=O)[C@@H]1CCCN1C(=O)c1ccccc1)C(=O)O (Bz-Pro-Phe-Arg-OH) | 0 |
| N=C(N)NCCC[C@H](NC(=O)[C@@H](Cc1ccccc1)NC(=O)[C@@H]1CCCN1C(=O)CCCc1ccccc1)C(=O)O | -3 |

Each compound was assayed on Canis familiaris (assay: Renal vasodilator activity in anesthetized dogs and percent change in mean arterial blood pressure (MABP) was determined at 300 ug/kg min).
Format: functional, Canis lupus familiaris
Outline: as §1

| Compound | Change [%] |
| --- | --- |
| CC(Cc1ccccc1)(NC(=O)[C@@H]1CCCN1)C(=O)N1CCC[C@H]1C(=O)O (stereo not given in full) (H-Pro-[ξαMeF]-Pro-OH) | -3 |
| CC(Cc1ccccc1)(NC(=O)[C@@H]1CCCN1)C(=O)N[C@@H](CCCN=C(N)N)C(=O)O (stereo not given in full) (H-Pro-[ξαMeF]-Arg-OH) | -0.7 |
| N=C(N)NCCC[C@H](NC(=O)[C@H](Cc1ccccc1)NC(=O)[C@@H]1CCCN1C(=O)CCCc1ccccc1)C(=O)O | -0.7 |
| N=C(N)NCCC[C@H](NC(=O)[C@H](Cc1ccccc1)NC(=O)[C@@H]1CCCN1C(=O)c1ccccc1)C(=O)O (Bz-Pro-Phe-Arg-OH) | 0 |
| N=C(N)NCCC[C@H](NC(=O)[C@@H](Cc1ccccc1)NC(=O)[C@@H]1CCCN1C(=O)CCCc1ccccc1)C(=O)O | 0 |

These compounds were tested on Canis familiaris (assay: Renal vasodilator activity in anesthetized dogs and percent change in renal blood flow (RBF) was determined at 30 ug/kg min).
Format: functional, Canis lupus familiaris, Kidney
Outline: as §1

| Compound | Change [%] |
| --- | --- |
| CC(Cc1ccccc1)(NC(=O)[C@@H]1CCCN1)C(=O)N1CCC[C@H]1C(=O)O (stereo not given in full) (H-Pro-[ξαMeF]-Pro-OH) | 0 |
| CC(Cc1ccccc1)(NC(=O)[C@@H]1CCCN1)C(=O)N[C@@H](CCCN=C(N)N)C(=O)O (stereo not given in full) (H-Pro-[ξαMeF]-Arg-OH) | 9.3 |
| N=C(N)NCCC[C@H](NC(=O)[C@H](Cc1ccccc1)NC(=O)[C@@H]1CCCN1C(=O)CCCc1ccccc1)C(=O)O | 4 |
| N=C(N)NCCC[C@H](NC(=O)[C@H](Cc1ccccc1)NC(=O)[C@@H]1CCCN1C(=O)c1ccccc1)C(=O)O (Bz-Pro-Phe-Arg-OH) | 0 |
| N=C(N)NCCC[C@H](NC(=O)[C@@H](Cc1ccccc1)NC(=O)[C@@H]1CCCN1C(=O)CCCc1ccccc1)C(=O)O | 2 |
